Assay results: paper PMC3986664 (Molecular Metabolism, 2014)
Where a SMILES comes first, the peptide text is derived from it. [ ]: non-standard residue; d: D form. Aib = CC(C)(N)C(=O)O

Key:
[1] = Measure of maximum solubility; type: physicochemical; conditions: pH 7.4, 10 mM Tris, 4 °C, 48 h, saturated solution, UV 280 nm, single point
Method in brief: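 Saturated peptide solutions made in 10 mM Tris base, pH adjusted to 7.4, held 48 h at 4 °C and at ambient temperature, then pH re-measured. Serially diluted until no visible precipitate and UV absorbance became linear.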

[2] = Long-term stability study, alkaline RP-HPLC; type: physicochemical

SMILES | Apparent solubility relative to Asp28 [1] | Difference in stability at six months between Asp28 and IUB75 (Δ1) ([2]; Figure 8, trend-line of degradation slopes) [%] | Stability relative to Asp28 ([2]; same pH and ambient temperature, six month study) | Total degradation ([2]; six months, ambient temperature, 1 mg/ml, 20 mM Tris, 0.1% SDS, pH 8.6)
CSCC[C@H](NC(=O)[C@H](CC(C)C)NC(=O)[C@H](Cc1c[nH]c2ccccc12)NC(=O)[C@H](CCC(N)=O)NC(=O)[C@@H](NC(=O)[C@H](Cc1ccccc1)NC(=O)[C@H](CC(=O)O)NC(=O)[C@H](CCC(N)=O)NC(=O)[C@H](C)NC(=O)[C@H](CCCNC(=N)N)NC(=O)[C@H](CCCNC(=N)N)NC(=O)[C@H](CO)NC(=O)[C@H](CC(=O)O)NC(=O)[C@H](CC(C)C)NC(=O)[C@H](Cc1ccc(O)cc1)NC(=O)[C@H](CCCCN)NC(=O)[C@H](CO)NC(=O)[C@H](Cc1ccc(O)cc1)NC(=O)[C@H](CC(=O)O)NC(=O)[C@H](CO)NC(=O)[C@@H](NC(=O)[C@H](Cc1ccccc1)NC(=O)[C@@H](NC(=O)CNC(=O)[C@H](CCC(N)=O)NC(=O)[C@H](CO)NC(=O)[C@@H](N)Cc1c[nH]cn1)[C@@H](C)O)[C@@H](C)O)C(C)C)C(=O)N[C@@H](CC(=O)O)C(=O)N[C@@H](CCC(=O)O)C(=O)O [Asp28,Glu29] | doubling in apparent peptide solubility |  |  | 
CSCC[C@H](NC(=O)[C@H](CC(C)C)NC(=O)[C@H](Cc1c[nH]c2ccccc12)NC(=O)[C@H](CCC(N)=O)NC(=O)[C@@H](NC(=O)[C@H](Cc1ccccc1)NC(=O)[C@H](CC(=O)O)NC(=O)[C@H](CCC(N)=O)NC(=O)[C@H](C)NC(=O)[C@H](CCCNC(=N)N)NC(=O)[C@H](CCCNC(=N)N)NC(=O)C(C)(C)NC(=O)[C@H](CC(=O)O)NC(=O)[C@H](CC(C)C)NC(=O)[C@H](Cc1ccc(O)cc1)NC(=O)[C@H](CCCCN)NC(=O)[C@H](CO)NC(=O)[C@H](Cc1ccc(O)cc1)NC(=O)[C@H](CC(=O)O)NC(=O)[C@H](CO)NC(=O)[C@@H](NC(=O)[C@H](Cc1ccccc1)NC(=O)[C@@H](NC(=O)CNC(=O)[C@H](CCC(N)=O)NC(=O)[C@H](CO)NC(=O)[C@@H](N)Cc1c[nH]cn1)[C@@H](C)O)[C@@H](C)O)C(C)C)C(=O)N[C@@H](CC(=O)O)C(=O)N[C@@H](CCC(=O)O)C(=O)O [IUB75] (H-HSQGTFTSDYSKYLD[Aib]RRAQDFVQWLMDE-OH) |  | 40 | approximately twice as stable | more than 20%
